Assay results published in the array DNA melting data of Ke et al. (doi:10.1101/2024.01.08.574731).

How the values were obtained:
[1] = folding enthalpy; higher = less favourable; fluorescence melt of hairpins on a sequencing array, two-state fit; conditions: sodium 0.088 M
Procedure, shortened: (§1)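 With Cy3 and quencher oligos annealed, library hairpins on a sequenced MiSeq flow cell were imaged for Cy3 fluorescence in 50 mM Na-HEPES pH 8.0, 25 mM NaCl, in 2.5 °C steps up to 60 °C. Melting temperature and folding enthalpy were derived from bootstrapped two-state fits of signals normalised to pre-quench Cy3 and to control constructs. Four replicates were combined by inverse variance, with fitted temperatures raised by 9.35 °C to match UV melts.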

[2] = melting temperature; fluorescence melt of hairpins on a sequencing array, two-state fit, raised by 9.35 °C to match UV melts; conditions: sodium 0.088 M
Procedure, shortened: as §1

| Sequence | folding enthalpy [1] | Tm [2] |
| --- | --- | --- |
| GTAGATCGAAAGATTTAC (((.(((....))).))) | -30.4 kcal/mol | 39.5 °C |
| GTAGCACGAAAGTGTTAC (((.(((....))).))) | -29.2 kcal/mol | 51.5 °C |
| GTAGCAGAAATGCTAC ((((((....)))))) | -35.4 kcal/mol | 55.9 °C |
| GTAGCAGGAAACTGCTGC (.(((((....))))).) | -26.2 kcal/mol | 55.5 °C |
| GTAGCCACGAAAGTGTAC (((..(((....)))))) | -9.72 kcal/mol | 22.3 °C |
| GTAGCCGAAAGGCAGTAC ((((((....)))..))) | -9.03 kcal/mol | 30.4 °C |
| GTAGCCGAAAGGCTATAC ((((((....)))..))) | -10.2 kcal/mol | 47.1 °C |
| GTAGCCGAAAGGCTGTAC ((((((....)))..))) | -9.24 kcal/mol | 31.2 °C |
| GTAGCCGAAAGGCTTTAC ((((((....)))..))) | -7 kcal/mol | 27.3 °C |
| GTAGCCGGAAACGACTAC ((((.((....)).)))) | -34.4 kcal/mol | 46.6 °C |
| GTAGCGCGAAAGCGTTAC (((.(((....))).))) | -23.1 kcal/mol | 58.3 °C |
| GTAGCGGCGAAAGCCTAC (((..(((....)))))) | -10.4 kcal/mol | 29.9 °C |
| GTAGCTCCGAAAGGATAC (((..(((....)))))) | -14.6 kcal/mol | 25.4 °C |
| GTAGCTCGAAAGAGGTAC (((.(((....))).))) | -38 kcal/mol | 56.7 °C |
| GTAGCTCGAAAGAGTTAC (((.(((....))).))) | -33.6 kcal/mol | 50.6 °C |
| GTAGCTGGAAACAGCTAC (((((((....))))))) | -39 kcal/mol | 66 °C |
| GTAGGACGAAAGTCTAC (((.(((....)))))) | -17.2 kcal/mol | 43 °C |
| GTAGGAGGAAACTCCTAC (((((((....))))))) | -38 kcal/mol | 57.5 °C |
| GTAGGAGGAAACTCTTAC (((.(((....))).))) | -17.8 kcal/mol | 34.8 °C |
| GTAGGCACGAAAGTGTAC (((..(((....)))))) | -13.6 kcal/mol | 29.8 °C |
| GTAGGCCGAAAGGCTTAC (((.(((....))).))) | -21.2 kcal/mol | 55.4 °C |
| GTAGGCGAAAGCCACTAC ((((((....)))..))) | -11.9 kcal/mol | 47.3 °C |
| GTAGGCGAAAGCCTATAC ((((((....)))..))) | -9.56 kcal/mol | 45.2 °C |

| Sequence | folding enthalpy [1] | Tm [2] |
| --- | --- | --- |
| GTAGGCGGAAACACCTAC (((((.(....).))))) | -25.8 kcal/mol | 44.5 °C |
| GTAGGCGGAAACGCCTGC (.(((((....))))).) | -18.6 kcal/mol | 56.7 °C |
| GTAGGCTCGAAAGAGTAC (((..(((....)))))) | -10.6 kcal/mol | 29.2 °C |
| GTAGGGCGAAAGCCATAC (((.(((....))).))) | -22.2 kcal/mol | 55.6 °C |
| GTAGGTGGAAACACCCAC ((.((((....)))).)) | -13.1 kcal/mol | 34.7 °C |
| GTAGGTGGAAACACTTAC (((.(((....))).))) | -28.4 kcal/mol | 39.5 °C |
| GTAGGTGGAAACATCTGC (.((.((....)).)).) | -18.4 kcal/mol | 30 °C |
| GTAGTAGGAAACCACTAC (((((.(....).))))) | -28.9 kcal/mol | 35 °C |
| GTAGTAGGAAACTATTAC (((.(((....))).))) | -17.7 kcal/mol | 29.9 °C |
| GTAGTCGAAAGACATAC ((((((....))).))) | -16.2 kcal/mol | 35.2 °C |
| GTAGTCGAAAGACGTAC ((((((....))).))) | -19.1 kcal/mol | 47.6 °C |
| GTAGTGCCGAAAGGCTAC (((..(((....)))))) | -9.39 kcal/mol | 36.2 °C |
| GTAGTTGAAAAACTAC ((((((....)))))) | -30.9 kcal/mol | 48.9 °C |
| GTAGTTGGAAACAACCAC ((.((((....)))).)) | -18.7 kcal/mol | 32.6 °C |
| GTATAAACGAAAGTTTAC (((..(((....)))))) | -11.8 kcal/mol | 29.4 °C |
| GTATACACGAAAGTGTAC (((..(((....)))))) | -9.78 kcal/mol | 31.1 °C |
| GTATACGAAAGTAAATAC ((((((....)))..))) | -14.8 kcal/mol | 27.7 °C |
| GTATACGAAAGTACATAC ((((((....)))..))) | -10.6 kcal/mol | 21.3 °C |
| GTATACGAAAGTACGTAC ((((((....)))..))) | -14 kcal/mol | 26.7 °C |
| GTATACGCGAAAGCGTAC (((..(((....)))))) | -7.12 kcal/mol | 37.9 °C |
| GTATACGGAAACGTATAC (((((((....))))))) | -44.8 kcal/mol | 55.9 °C |
| GTATACTCGAAAGAGTAC (((..(((....)))))) | -11.6 kcal/mol | 35 °C |
| GTATAGCGAAAGCTGTAC (((.(((....))).))) | -31.5 kcal/mol | 51.1 °C |

| Sequence | folding enthalpy [1] | Tm [2] |
| --- | --- | --- |
| GTATAGGGAAACCTATAC (((((((....))))))) | -41 kcal/mol | 50.1 °C |
| GTATAGGGAAACTTATAC (((((.(....).))))) | -14.2 kcal/mol | 27.7 °C |
| GTATATACGAAAGTATAC (((..(((....)))))) | -16.1 kcal/mol | 29.6 °C |
| GTATATCGAAAGATTAC (((.(((....)))))) | -14.6 kcal/mol | 31 °C |
| GTATATGCGAAAGCATAC (((..(((....)))))) | -8.89 kcal/mol | 32.1 °C |
| GTATATGGAAACATATGC (.(((((....))))).) | -25 kcal/mol | 36.5 °C |
| GTATCACGAAAGTGCTAC (((.(((....))).))) | -22.7 kcal/mol | 41.1 °C |
| GTATCACGAAAGTGTAC (((.(((....)))))) | -18.1 kcal/mol | 42.6 °C |
| GTATCAGAAATGATAC ((((((....)))))) | -31.6 kcal/mol | 45.6 °C |
| GTATCAGGAAACCGATAC (((((.(....).))))) | -30.7 kcal/mol | 38.1 °C |
| GTATCAGGAAACTGACAC ((.((((....)))).)) | -22.7 kcal/mol | 32.1 °C |
| GTATCAGGAAACTGATGC (.(((((....))))).) | -24.8 kcal/mol | 45 °C |
| GTATCCGAAAGGATAC ((((((....)))))) | -35.1 kcal/mol | 65.8 °C |
| GTATCCGGAAACGGATAC (((((((....))))))) | -36.6 kcal/mol | 63.7 °C |
| GTATCCGGAAACGGGTAC (((.(((....))).))) | -42.2 kcal/mol | 51.3 °C |
| GTATCGCGAAAGCGTTAC (((.(((....))).))) | -21.2 kcal/mol | 48.4 °C |
| GTATCGGAAACGATAC ((((((....)))))) | -40.4 kcal/mol | 55.5 °C |
| GTATCGGGAAACCGATAC (((((((....))))))) | -42.3 kcal/mol | 62.2 °C |
| GTATCGGGAAACTGATAC (((((.(....).))))) | -37.3 kcal/mol | 45.3 °C |
| GTATCTGGAAACAGATGC (.(((((....))))).) | -21.2 kcal/mol | 46.9 °C |
| GTATGAGGAAACTCATGC (.(((((....))))).) | -26.4 kcal/mol | 44.5 °C |
| GTATGCGAAAGCAAGTAC ((((((....)))..))) | -8.53 kcal/mol | 26.1 °C |
| GTATGCGAAAGCAGGTAC ((((((....)))..))) | -13.2 kcal/mol | 30 °C |

| Sequence | folding enthalpy [1] | Tm [2] |
| --- | --- | --- |
| GTATGCGAAAGCAGTTAC ((((((....)))..))) | -10.1 kcal/mol | 28.2 °C |
| GTATGCGAAAGCATCTAC ((((((....)))..))) | -11.3 kcal/mol | 40 °C |
| GTATGCGGAAACGCACAC ((.((((....)))).)) | -15.4 kcal/mol | 40 °C |
| GTATGCGGAAACGCGTAC (((.(((....))).))) | -31.9 kcal/mol | 55 °C |
| GTATGCGGAAACGTATAC ((((.((....)).)))) | -31 kcal/mol | 46.5 °C |
| GTATTACGAAAGTACTAC (((.(((....))).))) | -19.9 kcal/mol | 32.7 °C |
| GTATTAGAAATAATAC ((((((....)))))) | -22.2 kcal/mol | 31.9 °C |
| GTATTAGGAAACTGATAC ((((.((....)).)))) | -21.3 kcal/mol | 34.3 °C |
| GTATTCCGAAAGGACTAC (((.(((....))).))) | -26.4 kcal/mol | 38.2 °C |
| GTATTCCGAAAGGAGTAC (((.(((....))).))) | -36.7 kcal/mol | 47.5 °C |
| GTATTCGAAAGAAATAC ((((((....))).))) | -14.9 kcal/mol | 34 °C |
| GTATTCGAAAGAATTAC ((((((....))).))) | -13 kcal/mol | 31.4 °C |
| GTATTCGGAAACGAATGC (.(((((....))))).) | -29.1 kcal/mol | 48.6 °C |
| GTATTGCGAAAGCATAC (((.(((....)))))) | -12.2 kcal/mol | 45 °C |
| GTATTTGGAAACAAATGC (.(((((....))))).) | -28.4 kcal/mol | 39.9 °C |
| GTATTTGGAAACAGATAC ((((.((....)).)))) | -24.7 kcal/mol | 32.4 °C |
| GTCAAACCGAAAGGTGAC (((..(((....)))))) | -21.3 kcal/mol | 45.4 °C |
| GTCAAACGAAAGTTGAC (((.(((....)))))) | -26.5 kcal/mol | 49.7 °C |
| GTCAACGAAAGTTCGGAC ((((((....)))..))) | -14 kcal/mol | 30.5 °C |
| GTCAACGAAAGTTGAGAC ((((((....)))..))) | -12.2 kcal/mol | 43.3 °C |
| GTCAACGAAAGTTTCGAC ((((((....)))..))) | -14.3 kcal/mol | 26.6 °C |
| GTCAACGCGAAAGCGGAC (((..(((....)))))) | -15.3 kcal/mol | 42 °C |
